In ChEMBL document CHEMBL4038269, “Design, synthesis and evaluation of novel feruloyl-donepezil hybrids as potential multitarget drugs for the treatment of Alzheimer's disease” (Eur J Med Chem, 2017):

Tests used:
[1] = tested on: Mus musculus; experiment: Neurotoxicity in Swiss mouse assessed as induction of motor impairment at 100 umol/kg, po measured after 1 hr by open filed test; type: toxicity, organism-based; details: in vivo
Summary of the method: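 Male Swiss mice (n=8) given vehicle or compound orally 1 h before open-field test. Crossings of the central four and peripheral 12 squares counted separately.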

[2] = Metal chelating activity assessed as absorption maximum for compound-Fe2+ complex formation at 75 uM after 30 mins by UV-Vis spectrophotometric method (reference value: 237.2 nanometer); type: functional
Summary of the method: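 UV-Vis spectra in ethanol of compound at 75 µM alone or after 30 min incubation with CuSO4, FeSO4, FeCl3 or ZnCl2 (150 µM). Absorption maxima recorded.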

[3] = tested on: Mus musculus; experiment: In vivo inhibition of COX-1 activity in carrageenan-induced Swiss mouse serum at 100 umol/kg, po pretreated for 1 hr followed by carrageenan challenge after 3 hrs by ELISA relative to control; type: functional
Summary of the method: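 Male Swiss mice given oral drug (100 µmol/kg) or vehicle 1 h before intraplantar carrageenan (legend: 400 µg/paw). At 3 h, animals anaesthetised with chloral hydrate and cardiac blood taken. Serum separated (1500 rpm, 20 min) and frozen at -70 °C. COX-1, COX-2 and 5-LOX measured by specific sandwich ELISA at 450 nm. Expressed as % enzymatic activity, mean ± SEM, n=8.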

COc1cc(/C=C/C(=O)OCC2CCN(Cc3ccccc3)CC2)ccc1O
Activity [1]: Non-Toxic
Activity [2]: 249 nm
inhibition in vivo at 100 µmol/kg [3]: 40%
